This note sets out measurements from ChEMBL document CHEMBL1157090, “Diarylheptanoid from Pleuranthodium racemigerum with in vitro prostaglandin E(2) inhibitory and cytotoxic activity” (J Nat Prod, 2010).

The IC50 is the point on the concentration scale where inhibition reaches its midpoint.

In one assay the test system is HepG2. Put plainly: Cytotoxicity against human HepG2 cells after 24 hrs by ATPLite assay. The note with it: HepG2, 24 h. In kind it is functional, cell-based. Summed up:
(§1)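 Cells grown in appropriate medium were exposed to test compounds at five concentrations for 24 h (5% CO2). Viability was read as cellular ATP by ATPLite luciferase luminescence and quantified against an ATP standard curve. Samples were run in triplicate, and IC50 was calculated from the concentration series.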

Assay [1] in a line: Cytotoxicity against mouse P388D1 cells after 24 hrs by ATPLite assay. The note with it: P388D1, 24 h. It counts as functional, cell-based. Summed up: as §1
In general terms: In ATP-based viability assays light output follows the ATP content of the culture.

A further assay has as its system PC-3. Put plainly: Cytotoxicity against human PC3 cells after 24 hrs by ATPLite assay. It counts as functional, cell-based. The note with it: PC-3, 24 h. Summed up:
as §1

The next assay relates to MCF7. Put plainly: Cytotoxicity against human MCF7 cells after 24 hrs by ATPLite assay. It counts as functional, cell-based. The following applies: MCF7, 24 h. Summed up:
as §1

Another assay has as its system Caco-2. Put plainly: Cytotoxicity against human Caco-2 cells after 24 hrs by ATPLite assay. It counts as functional, cell-based. The following applies: Caco-2, 24 h. The method, boiled down:
as §1

In assay [2] the test system is NIH3T3. The assay is described as follows: Cytotoxicity against mouse 3T3 cells after 3 hrs by ATPLite assay. In kind it is cell-based. The note with it: NIH3T3, 3 h.
Assay [3] deals with NIH3T3. The assay is described as follows: Inhibition of PGE2 production in calcium ionophore […] stimulated mouse 3T3 cells after 3 hrs. It counts as functional, cell-based. The note with it: NIH3T3, 3 h. Summed up: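 3T3 cells in DMEM with 10% FBS were seeded at 2 × 10^5 cells/mL, held ~20 h at 37 °C and 5% CO2, then given test substance (DMSO stock, 10 mg/mL) for 3 h. […] (5 mM DMSO stock) was added for 20 min. Supernatant PGE2 was measured by EIA, in triplicate, as % inhibition versus solvent-treated stimulated cells.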

Take `COc1ccc(C/C=C/CCCCc2ccc(O)cc2)cc1`: the IC50 in the assay with HepG2 was 40.6 µM; in assay [1] it was 117 µM; with PC-3, 23.6 µM; with MCF7, 56.9 µM; in the assay on Caco-2 it was 44.8 µM; in the assay on NIH3T3 [2], 52.8 µM. In the assay on NIH3T3 [3], the half-maximal inhibitory concentration (IC50) is 34 µM.

`COc1cc(/C=C/C(=O)CC(=O)/C=C/c2ccc(O)c(OC)c2)ccc1O` [CURCUMIN]: the IC50 in the assay on HepG2 was 43.8 µM; in assay [1] it was 75.7 µM; with PC-3, 22.7 µM; in the assay with MCF7 it was 51.5 µM; in the assay on Caco-2, 48.6 µM.
